# Compounds with a hit are over-represented: about 1.2% of the library has one in this group of screens.
# S1P4 ag – agonists of human S1P4 receptor; 220,000 tested, 0.35% active; activation, % at 4.98 µM; S1P4-expressing cell line, agonist reporter assay; O95977; in the data active = activation above about 11%;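 note: 0% = DMSO vehicle and 100% = reference agonist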
# Calb biofilm kill – mixture kills Candida albicans biofilm cells; C. albicans biofilm persisters + clotrimazole, fluorescence viability; primary screen in compound mixtures of four per well; inhibition, % at 7.6 µM; 120,000 tested, 0.02% active;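 active = inhibition above 30.3% in the primary screen of four-compound pools, then above 30% when the compound was retested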;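 note: compounds exposed to preformed 24 h biofilms for 48 h; 0% = untreated biofilm control and 100% = clotrimazole plus chlorhexidine kill blank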
#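 System: C. albicans CAF4-2 wild-type biofilms; Medium: RPMI/MOPS medium, pH 7.0; Reagent: Clotrimazole, 50 µg/mL; Times: biofilm formation 24 h, compound exposure 48 h, 37 °C; Detection: 2-h Alamar Blue fluorescence, 535/590 nm excitation/emission; Evaluation: percent inhibition of biofilm viability.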
# Efa HMGR inh – inhibitors of class II HMG-CoA reductase from Enterococcus faecalis. purified E. faecalis HMGR, NADPH absorbance 340 nm kinetic. inhibition, % at 10 µM. AID 1066. 190,000 tested, 0.41% active;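 active = inhibition above a set limit, the median over all tested compounds plus 3 SD, cut at about 9.5% in these data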;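 note: enzyme runs in reverse so mevalonate oxidation gives rising NADPH absorbance; 0% = complete reaction with DMSO and 100% = background rate lacking mevalonate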
# S1P4 antag – blocks the human S1P4 receptor; S1P4-expressing cells, antagonist mode, reporter read-out; inhibition, % at 4.98 µM; 220,000 tested, 0.26% active; AID 1510; in the data active = inhibition above about 29%;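 note: 0% = wells stimulated with agonist and 100% = vehicle wells without agonist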
# Rad51 HR inh – Rad51 (human) homologous recombination inhibition; inhibition, % at 10 µM; hRad51 DNA strand exchange, fluorescence dequenching; Q06609; AID 1385; 200,000 tested, 0.085% active;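 active = inhibition above 40% at the single screening dose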;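 note: 0% = DMSO control wells and 100% = blanks with heterologous ssDNA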
#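 Test system: preformed human Rad51 ssDNA filaments. Compound dosing: single dose, 10 µM final compound. Incubation: filaments 15 min 37 °C, then compound 30 min. Technique: FRET fluorescence dequenching, excitation 485 nm, emission 520 nm. Read-out basis: percent inhibition from fluorescence, normalised to plate control and blank means. Benchmarks: plate controls and plate blanks.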
# S1P3 antag – S1P3 (human) receptor antagonism | inhibition, % at 4.98 µM | 170,000 tested, 0.27% active | Q99500 | CHO S1P3 NFAT-BLA reporter, FRET fluorescence, antagonist mode;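 active = inhibition above the plate cutoff, the mean inhibition of test wells on that plate plus 3 SD, cut at about 28% in these data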;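 note: cells challenged with S1P at its EC80 of 0.8 µM; blue over green emission ratio from cleaved BLA substrate after 4 h stimulation; 0% = S1P-stimulated wells and 100% = unstimulated DMSO-only wells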
# Target sequence (Q99500 whole entry, looked up): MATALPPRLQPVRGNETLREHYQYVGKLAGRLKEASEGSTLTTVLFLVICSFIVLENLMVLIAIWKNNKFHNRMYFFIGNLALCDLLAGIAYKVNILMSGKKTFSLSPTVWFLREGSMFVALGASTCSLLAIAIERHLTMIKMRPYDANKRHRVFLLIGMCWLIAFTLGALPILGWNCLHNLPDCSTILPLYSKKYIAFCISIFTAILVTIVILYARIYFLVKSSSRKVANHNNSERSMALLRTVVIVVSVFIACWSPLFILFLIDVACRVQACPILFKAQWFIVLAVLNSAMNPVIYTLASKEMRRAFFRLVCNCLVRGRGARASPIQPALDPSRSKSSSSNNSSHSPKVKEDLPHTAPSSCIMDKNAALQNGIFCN
# * hit, by the source's call; / = no result shown.
SMILES,S1P4 ag,Calb biofilm kill,Efa HMGR inh,S1P4 antag,Rad51 HR inh,S1P3 antag
CC1CN(C(=O)c2cccc(S(=O)(=O)Nc3ccc(Cl)cc3)c2)CC(C)O1 (stereo not drawn),0,6,24*,3,-2,-10
CCCCN(C(=O)CSc1nncn1-c1ccccc1OC)c1c(N)n(Cc2ccccc2)c(=O)[nH]c1=O,0,15,-5,-20,-2,-3
Oc1ccc(N=Nc2c(O)ccc3ccccc23)cc1,0,/,-3,-11,6,/
O=S1(=O)CC=C(CSC(=S)NC2CCS(=O)(=O)C2)C1 (stereo not drawn),0,15,15*,-16,/,21
O=C1OC(c2cccs2)=N/C1=C\c1ccc(-c2ccccc2Cl)o1,-2,/,-3,-27,0,/
CCc1ccccc1NC(=O)N1C2CCCC1CC(NC(=O)C(C)(C)C)C2 (stereo not drawn),0,/,3,-12,4,63*
COc1cccc(Cn2c(Oc3ccccc3)nc3c2c(=O)n(C)c(=O)n3C)c1,-1,/,5,-22,-4,/
CCOC(=O)c1c(NC(=O)CN2CCOCC2)sc(C(=O)NC)c1C,2,/,0,5,-1,/
Cn1c(=O)c(C(=O)CSc2ccccc2)c(N)n(Cc2ccccc2)c1=O,0,5,14*,-8,-11,-4
CCCCC[C@H](O)/C=C/[C@@H]1[C@@H](C/C=C\CCCC(=O)O)[C@H]2CO[C@@H]1C2,4,23,11*,-40,-4,-7
O=C(COc1ccccc1)Nc1ccccc1N1CCN(c2ccc(F)cc2)CC1,2,/,-2,-7,-4,4
CCOC(=O)N1CCC2(CC1)C(C#N)=C(N)Oc1n[nH]c(C)c12,-3,/,10.0*,-4,13,/
COc1ccc(C[C@H]2COC(=O)[C@@H]2Cc2ccc(OC3OC(CO)C(O)C(O)C3O)c(OC)c2)cc1OC (stereo partly drawn),1,8,20*,-1,8,-7
CCOc1ccccc1/C=C(\C#N)C(=O)Nc1cccc(C(=O)O)c1,1,19,/,-3,-72,-3
COC(=O)CCC(=O)OC1(C)C(=O)C2=CN(CC3CC3)C(c3ccc(OC)cc3)=CC2=C(Br)C1=O (stereo not drawn),/,16,/,/,1,/
CC1(C)Cc2c(C#N)c(NCc3ccco3)nc(-c3ccco3)c2CO1,-1,/,12*,-5,1,/
Cc1ccccc1NC(=O)N1C2CCCC1CC(NC(=O)C1CC1)C2 (stereo not drawn),6,/,-2,-10,-12,-26
CCn1c(/C=C/c2cccc([N+](=O)[O-])c2)nc2ccccc2c1=O,0,/,-6,17,2,/
O=C(CSc1nnc(-c2ccc(Br)o2)n1Cc1ccccc1)c1ccccc1F,-1,/,-5,0,-9,58*
CCCOc1ccc(-c2nnn(CC(=O)N3CCCC(C)C3)n2)cc1 (stereo not drawn),0,25,/,-15,22,-9
COCCCNc1nc(N)c([N+](=O)[O-])c(Nc2cc(OC)ccc2OC)n1,-2,11,/,1,/,-25
Cc1nc(NCc2ccco2)c(C#N)c2c1COC(C)(C)C2,1,/,0,-11,-4,0
CC(C)(C)c1cc(CSC(=S)NC2CCS(=O)(=O)C2)c(Br)c(C(C)(C)C)c1 (stereo not drawn),-1,12,-4,-10,2,-31
O=C(Nc1nc(-c2ccccc2)cs1)NC1CCCCC1,-2,/,11*,6,0,/
COc1ccc(NC(=O)CSc2nnc(-c3ccncc3)n2C)cc1,0,13,2,-3,3,-8
SMILES,S1P4 ag,Calb biofilm kill,Efa HMGR inh,S1P4 antag,Rad51 HR inh,S1P3 antag
CCOC(=O)Cn1c(=O)c2c(nc(N3CCCCC3)n2Cc2ccccc2)n(C)c1=O,2,/,-2,0,44*,38
O=C1OC(c2cccs2)=N/C1=C/c1ccc(-c2cccc(C(=O)O)c2)o1,2,16,16*,-26,-15,8
COc1ccc(N2CCN(C(CNC(C)=O)c3ccco3)CC2)cc1 (stereo not drawn),0,12,-10,-3,9,-7
O=C(Nc1nc(-c2ccccc2)cs1)C1CCCCN1S(=O)(=O)c1ccccc1 (stereo not drawn),0,/,-2,-1,-1,98*
COc1ccc(-n2nc(C#N)c(Cl)cc2=O)cc1,-5,8,-3,30*,19,-2
COCc1[nH]nc2c1C1(CCSCC1)C(C#N)=C(N)O2,2,/,-2,-2,0,-27
CC(C)c1nn(-c2cc(C(F)(F)F)ccn2)c(=O)o1,-1,15,/,6,15,6
CC(C)(C)n1nnnc1SCC(=O)Nc1nn(-c2ccccc2)nc1C(N)=O,7,12,10.0*,-30,0,0
COc1ccc(CCNS(=O)(=O)c2c(N)n(C)c(=O)n(C)c2=O)cc1OC,1,23,-2,0,4,-9
COc1ccc(N2CCN(C(CNC(=O)C(C)(C)C)c3ccco3)CC2)cc1 (stereo not drawn),-1,-8,11*,9,18,-8
Nc1nc(SCc2ccccc2Cl)ns1,2,16,13*,0,-11,/
COc1ccc(N2CCN(C(=O)C3CCC(Cn4c(=S)[nH]c5ccccc5c4=O)CC3)CC2)cc1 (stereo not drawn),2,/,22*,-20,0,/
COC1(OC)N=C(NC(=O)Nc2ccccc2)C2(C#N)C(c3ccccc3)C12C#N (stereo not drawn),8,/,14*,5,8,-30
CC(=NCCc1c(C)[nH]c2ccc(OC(F)(F)F)cc12)C1=C(O)CC(c2ccccc2)CC1=O (stereo not drawn),-1,-1,12*,14,5,1
CCOC(=O)Cn1c(=O)c2c(nc(N3CCOCC3)n2C)n(C)c1=O,0,/,-2,5,-3,/
COC(=O)Cc1c(O)ccn(Cc2ccccc2OC)c1=O,1,/,-1,6,-2,/
COc1ccc(CC(=O)Nc2cccc(-c3nnc(-c4cccc(C)c4)o3)c2)cc1OC,-1,/,0,-20,-4,85*
O=C(NC(NC(=S)Nc1ccccc1C(=O)O)C(Cl)(Cl)Cl)c1ccccc1 (stereo not drawn),-1,11,17*,-13,13,-4
CCCCC[C@H](O)/C=C/[C@@H]1[C@@H](C/C=C\CCCC(=O)O)[C@@H](O)C[C@H]1O,1,5,-1,-33,-9,-16
COc1ccc(C(=O)OCC(=O)NCc2ccco2)cc1S(=O)(=O)N1CCN(c2cccc(Cl)c2)CC1,0,/,-2,-35,11,/
Nc1cccc2c1C(=O)N(c1ccccc1)C2=O,/,/,/,/,-6,93*
CC(C)C(=O)c1cc2c(cc1NC(=O)c1ccccc1)OCCO2,0,/,-1,-18,-11,/
COc1ccc(Br)cc1S(=O)(=O)N(CC(=O)N1CCOCC1)c1ccccc1,2,/,-5,-18,-4,-3
O=C(c1ccc(Cl)nc1)N1CCN(S(=O)(=O)c2ccccc2)CC1,0,18,/,-1,/,-5

# Screening results from PubChem BioAssay.
